In ChEMBL document CHEMBL5120742, “Multi-target weapons: diaryl-pyrazoline thiazolidinediones simultaneously targeting VEGFR-2 and HDAC cancer hallmarks” (RSC Med Chem, 2021):

Assays:
Histone deacetylase 4 [1] = target: T1, Histone deacetylase 4 (Homo sapiens, UniProt P56524); experiment: Binding affinity to recombinant human N-terminal His6-SUMO-tagged C-terminal SII-tagged HDAC4 expressed in Escherichia coli (BL21) DE3 pLysS cells assessed as melting temperature at 100 uM for 15 mins by thermal shift assay
Procedure, shortened: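 HDAC4 catalytic domain (His6-SUMO/SII, E. coli) at 3 µM was mixed with 100 µM compound in DMSO and held 15 min at 30 °C, then 60 min more at 30 °C. Temperature was stepped by 2 °C with 10 min holds and samples were taken at each step. Samples were centrifuged at 18000g, 4 °C, and the soluble protein was run on SDS-PAGE. Band intensities were fitted to a logistic function, and Tm is the inflection point.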

Histone deacetylase 4 [2] = target: T1, Histone deacetylase 4; experiment: Inhibition of recombinant human N-terminal His6-SUMO-tagged C-terminal SII-tagged HDAC4 expressed in Escherichia coli (BL21) DE3 pLysS cells using BocLys(trifluoroacetyl)-AMC as substrate incubated for 30 mins by fluorescence assay
Procedure, shortened: (§1)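 Catalytic-domain HDAC4 (His6-SUMO/SII-tagged) and full-length codon-optimized human HDAC8 were expressed in E. coli BL21 DE3 pLysS from pET14b. Both were assayed in a two-step fluorogenic format with Boc-Lys(trifluoroacetyl)-AMC, followed by trypsin development. Compounds were screened first at 50 µM for residual activity.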

Histone deacetylase 1 = Histone deacetylase 1 (Homo sapiens, UniProt Q13547); experiment: Inhibition of recombinant human C-terminal His6-FLAG-tagged HDAC1 (1 to end residues) expressed in sf9 insect cells using Boc-Lys(acetyl)-AMC as substrate incubated for 30 mins by fluorescence assay
Procedure, shortened: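 Two-step fluorogenic assay with recombinant HDAC1, 2, 3 or 6. Deacetylation of Boc-Lys(acetyl)-AMC is followed by trypsin conversion of the deacetylated product to a fluorescent signal.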

[3] = Cytotoxicity against HUVEC cells assessed as reduction in cell viability after 96 hrs by MTT assay; conditions: human
Histone deacetylase 7 = target: T2, Histone deacetylase 7 (Homo sapiens, UniProt Q8WUI4); experiment: Inhibition of recombinant human N-terminal GST-tagged HDAC7 (518 to end residues) expressed in baculovirus infected sf9 insect cells using BocLys(trifluoroacetyl)-AMC as substrate incubated for 30 mins by fluorescence assay
T2 sequence (Q8WUI4 whole entry): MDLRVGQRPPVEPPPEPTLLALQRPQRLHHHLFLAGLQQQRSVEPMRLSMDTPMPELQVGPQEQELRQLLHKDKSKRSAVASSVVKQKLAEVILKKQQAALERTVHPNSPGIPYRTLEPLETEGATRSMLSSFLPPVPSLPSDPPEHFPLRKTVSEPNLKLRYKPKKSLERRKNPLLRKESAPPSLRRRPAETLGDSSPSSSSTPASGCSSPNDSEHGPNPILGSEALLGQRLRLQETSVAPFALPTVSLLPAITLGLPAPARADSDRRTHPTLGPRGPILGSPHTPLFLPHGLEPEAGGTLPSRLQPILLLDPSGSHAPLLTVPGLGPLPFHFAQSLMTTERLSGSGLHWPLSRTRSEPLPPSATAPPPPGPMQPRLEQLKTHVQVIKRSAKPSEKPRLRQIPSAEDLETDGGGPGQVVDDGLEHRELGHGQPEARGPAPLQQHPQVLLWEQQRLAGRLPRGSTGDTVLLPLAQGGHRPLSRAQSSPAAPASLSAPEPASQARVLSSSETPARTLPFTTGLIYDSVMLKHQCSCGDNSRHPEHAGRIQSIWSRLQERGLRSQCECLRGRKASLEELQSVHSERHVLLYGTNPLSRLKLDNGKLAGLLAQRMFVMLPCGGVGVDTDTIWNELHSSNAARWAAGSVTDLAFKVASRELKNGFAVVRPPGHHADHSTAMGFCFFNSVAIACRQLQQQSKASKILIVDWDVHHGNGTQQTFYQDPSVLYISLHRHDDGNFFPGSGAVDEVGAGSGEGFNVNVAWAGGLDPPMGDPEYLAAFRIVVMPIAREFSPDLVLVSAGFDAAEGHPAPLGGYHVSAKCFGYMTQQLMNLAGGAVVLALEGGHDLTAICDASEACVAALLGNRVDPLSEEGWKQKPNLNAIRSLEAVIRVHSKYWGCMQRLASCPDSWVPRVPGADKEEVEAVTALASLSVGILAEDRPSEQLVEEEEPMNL
Procedure, shortened: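 Recombinant HDAC7 was tested in a two-step fluorogenic assay. Boc-Lys(trifluoroacetyl)-AMC serves as substrate, then trypsin releases the fluorophore.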

Histone deacetylase 4 [4] = target: T1, Histone deacetylase 4; experiment: Inhibition of recombinant human N-terminal His6-SUMO-tagged C-terminal SII-tagged HDAC4 expressed in Escherichia coli (BL21) DE3 pLysS cells assessed as residual activity at 50 uM using BocLys(trifluoroacetyl)-AMC as substrate incubated for 30 mins by fluorescence assay relative to control; procedure, shortened: as §1
[5] = target: T3, Histone deacetylase 8 (Homo sapiens) (UniProt Q9BY41); experiment: Inhibition of recombinant human N-terminal His6-SUMO-tagged C-terminal SII-tagged HDAC8 expressed in Escherichia coli (BL21) DE3 pLysS cells assessed as residual activity at 50 uM using BocLys(trifluoroacetyl)-AMC as substrate incubated for 30 mins by fluorescence assay relative to control; procedure, shortened: as §1
T3 sequence (whole entry): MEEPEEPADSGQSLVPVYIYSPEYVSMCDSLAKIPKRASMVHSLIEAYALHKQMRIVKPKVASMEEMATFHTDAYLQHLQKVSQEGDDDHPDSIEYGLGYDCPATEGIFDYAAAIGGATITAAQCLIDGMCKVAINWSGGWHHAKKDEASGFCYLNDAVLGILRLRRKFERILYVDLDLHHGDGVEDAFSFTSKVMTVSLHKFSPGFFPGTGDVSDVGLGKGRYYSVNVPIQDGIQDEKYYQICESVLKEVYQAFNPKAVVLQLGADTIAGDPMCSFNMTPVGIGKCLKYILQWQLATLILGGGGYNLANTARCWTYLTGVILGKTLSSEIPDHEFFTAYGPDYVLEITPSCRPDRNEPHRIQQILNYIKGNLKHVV

[6] = target: T4, Vascular endothelial growth factor receptor 2 (Homo sapiens, UniProt P35968); experiment: Inhibition of human VEGFR2 in HUVEC cells assessed as reduction in VEGFR2 phosphorylation at 10 uM incubated for 30 mins by anti-phospho VEGF Tyr 1175 antibody based assay relative to control; type: cell-based
Procedure, shortened: (§2)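 HUVECs were seeded at 4000–5000 per well in DMEM with 10% FCS for 12 h, then held 24 h in serum. Compound (10 µM) was added with serum for 30 min at 37 °C. Cells were fixed in 4% formaldehyde and probed with anti-phospho-VEGFR Tyr1175 (1:1000), then an HRP secondary (1:5000). TMB signal was stopped with 2N H2SO4 and read at 450 nm. Percent inhibition is normalized to control.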

[7] = target: T4, Vascular endothelial growth factor receptor 2; experiment: Inhibition of human VEGFR2 in HUVEC cells assessed as reduction in VEGFR2 phosphorylation incubated for 30 mins by anti-phospho VEGF Tyr 1175 antibody based assay; type: cell-based; procedure, shortened: as §2

Histone deacetylase 1, sequence (Q13547 whole entry): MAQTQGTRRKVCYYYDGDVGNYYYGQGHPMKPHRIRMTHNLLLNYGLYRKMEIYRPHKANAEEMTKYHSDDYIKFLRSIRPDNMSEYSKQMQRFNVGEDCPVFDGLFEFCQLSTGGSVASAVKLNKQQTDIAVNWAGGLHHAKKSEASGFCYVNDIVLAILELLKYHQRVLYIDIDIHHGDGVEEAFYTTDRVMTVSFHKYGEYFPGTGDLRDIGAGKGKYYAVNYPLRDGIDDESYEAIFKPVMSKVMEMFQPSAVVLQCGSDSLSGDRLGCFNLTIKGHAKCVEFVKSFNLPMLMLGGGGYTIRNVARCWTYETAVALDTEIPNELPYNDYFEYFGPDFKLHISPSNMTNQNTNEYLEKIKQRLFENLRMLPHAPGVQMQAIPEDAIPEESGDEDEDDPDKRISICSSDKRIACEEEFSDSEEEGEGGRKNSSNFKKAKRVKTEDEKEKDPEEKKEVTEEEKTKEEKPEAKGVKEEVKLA
T4 sequence (P35968 whole entry): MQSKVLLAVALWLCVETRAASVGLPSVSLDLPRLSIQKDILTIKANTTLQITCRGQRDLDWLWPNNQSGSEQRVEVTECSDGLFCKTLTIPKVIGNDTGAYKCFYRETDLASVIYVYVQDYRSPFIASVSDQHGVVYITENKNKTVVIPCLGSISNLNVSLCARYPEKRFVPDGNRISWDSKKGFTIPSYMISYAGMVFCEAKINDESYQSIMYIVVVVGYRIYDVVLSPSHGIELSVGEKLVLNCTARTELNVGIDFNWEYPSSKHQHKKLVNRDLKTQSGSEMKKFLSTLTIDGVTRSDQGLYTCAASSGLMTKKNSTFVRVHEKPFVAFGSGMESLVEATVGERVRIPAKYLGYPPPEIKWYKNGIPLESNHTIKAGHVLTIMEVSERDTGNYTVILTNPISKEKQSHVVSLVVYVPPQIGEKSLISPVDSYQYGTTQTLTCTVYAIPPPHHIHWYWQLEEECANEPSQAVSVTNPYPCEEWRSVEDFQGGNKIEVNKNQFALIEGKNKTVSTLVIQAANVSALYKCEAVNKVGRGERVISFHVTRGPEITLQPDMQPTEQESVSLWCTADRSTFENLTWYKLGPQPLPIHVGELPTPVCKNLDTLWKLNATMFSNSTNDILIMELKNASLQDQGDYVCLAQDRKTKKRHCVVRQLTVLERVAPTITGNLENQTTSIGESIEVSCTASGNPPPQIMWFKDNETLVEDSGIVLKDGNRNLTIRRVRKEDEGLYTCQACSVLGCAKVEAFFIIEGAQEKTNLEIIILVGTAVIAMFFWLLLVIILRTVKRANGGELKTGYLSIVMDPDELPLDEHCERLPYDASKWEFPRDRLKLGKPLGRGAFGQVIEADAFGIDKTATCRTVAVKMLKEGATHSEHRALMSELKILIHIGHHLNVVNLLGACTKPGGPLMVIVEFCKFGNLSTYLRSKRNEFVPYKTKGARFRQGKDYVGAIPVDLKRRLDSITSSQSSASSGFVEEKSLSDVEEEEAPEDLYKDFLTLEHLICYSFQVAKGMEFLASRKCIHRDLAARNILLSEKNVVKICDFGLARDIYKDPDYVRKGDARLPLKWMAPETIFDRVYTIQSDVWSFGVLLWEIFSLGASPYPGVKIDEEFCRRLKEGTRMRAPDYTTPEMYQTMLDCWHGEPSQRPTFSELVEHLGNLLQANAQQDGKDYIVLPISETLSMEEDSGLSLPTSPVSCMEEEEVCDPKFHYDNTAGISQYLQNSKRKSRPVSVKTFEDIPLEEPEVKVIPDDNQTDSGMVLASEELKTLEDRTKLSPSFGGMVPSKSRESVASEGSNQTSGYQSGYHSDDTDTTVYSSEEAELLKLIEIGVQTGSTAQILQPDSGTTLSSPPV
T1 sequence (P56524 whole entry, the tested form may be a part): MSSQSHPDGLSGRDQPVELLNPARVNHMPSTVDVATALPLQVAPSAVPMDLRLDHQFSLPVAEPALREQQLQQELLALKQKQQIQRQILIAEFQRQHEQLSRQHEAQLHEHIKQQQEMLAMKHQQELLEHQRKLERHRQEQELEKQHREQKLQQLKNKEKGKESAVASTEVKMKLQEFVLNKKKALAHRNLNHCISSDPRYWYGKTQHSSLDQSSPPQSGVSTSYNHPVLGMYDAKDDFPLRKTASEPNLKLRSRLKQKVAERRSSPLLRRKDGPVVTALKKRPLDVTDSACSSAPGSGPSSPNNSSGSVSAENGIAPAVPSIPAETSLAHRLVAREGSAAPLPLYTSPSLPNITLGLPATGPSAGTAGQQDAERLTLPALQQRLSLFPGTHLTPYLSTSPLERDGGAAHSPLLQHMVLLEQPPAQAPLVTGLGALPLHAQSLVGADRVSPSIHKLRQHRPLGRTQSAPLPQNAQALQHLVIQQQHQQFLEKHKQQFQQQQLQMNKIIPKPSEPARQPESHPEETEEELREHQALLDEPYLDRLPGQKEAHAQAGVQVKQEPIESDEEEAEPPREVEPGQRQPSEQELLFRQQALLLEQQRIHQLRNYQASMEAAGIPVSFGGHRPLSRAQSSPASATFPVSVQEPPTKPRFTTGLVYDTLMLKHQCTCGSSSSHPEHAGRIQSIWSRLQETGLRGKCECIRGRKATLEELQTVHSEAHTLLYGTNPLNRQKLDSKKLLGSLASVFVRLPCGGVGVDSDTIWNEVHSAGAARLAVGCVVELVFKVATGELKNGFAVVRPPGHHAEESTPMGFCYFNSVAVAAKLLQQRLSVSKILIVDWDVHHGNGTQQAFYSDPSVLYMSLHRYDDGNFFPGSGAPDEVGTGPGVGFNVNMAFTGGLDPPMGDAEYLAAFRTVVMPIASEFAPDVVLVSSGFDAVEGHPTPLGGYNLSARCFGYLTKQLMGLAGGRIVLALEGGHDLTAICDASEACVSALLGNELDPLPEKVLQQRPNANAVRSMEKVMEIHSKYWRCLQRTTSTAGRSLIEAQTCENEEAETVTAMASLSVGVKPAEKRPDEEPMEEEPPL

SMILES | Tm (Histone deacetylase 4 [1]) [°C] | IC50 (Histone deacetylase 4 [2]) [µM] | IC50 (Histone deacetylase 1) [µM] | IC50 at 96 h [3] [µM] | IC50 (Histone deacetylase 7) [µM] | Activity (Histone deacetylase 4 [4]) [%] | Activity [5] [%] | inhibition [6] [%] | IC50 [7] [µM]
O=C1NC(=O)/C(=C\c2ccc(OCC(=O)N3N=C(c4ccccc4)CC3c3ccc(Cl)c(Cl)c3)cc2)S1 (stereo not drawn) | 56.7 | 0.7 | 4.9 | > 10 | > 50 | 5.9 | 9.4 |  | 
O=C1NC(=O)/C(=C\c2ccc(OCC(=O)N3N=C(c4ccc(F)cc4)CC3c3ccc(Cl)c(Cl)c3)cc2)S1 (stereo not drawn) | 57.3 | 0.8 | 11 | 2 | 6.7 | 13 | 22 | 22.4 | 
O=C1NC(=O)/C(=C\c2ccc(OCC(=O)N3N=C(c4ccc(F)cc4)CC3c3ccco3)cc2)S1 (stereo not drawn) |  | 0.88 | > 50 | 0.7 | > 50 | 36 | 45 | 56.7 | 5
